Test results taken from ChEMBL document CHEMBL2163287, “Nitro seco analogues of the duocarmycins containing sulfonate leaving groups as hypoxia-activated prodrugs for cancer therapy” (J Med Chem, 2012).
pIC50: −log10 of the molar value. Calls of active or inactive are those of the source. No cut-off for these calls is given here.

Assays:
SiHa [1] = assay: Antitumor activity against human SiHa cells xenografted in immunocompromized mouse assessed as number of colony forming cells per gram of tumor tissue at 42 umol/kg, iv tumor excised post 18 hrs followed by culturing for 14 days; assay type: functional
Procedure, shortened: (§1)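 SiHa tumours grown subcutaneously in male mice from 10⁷ cultured cells; randomized at 8−10 mm mean diameter. Compound in phosphate-buffered saline with 4 equiv sodium bicarbonate, given via tail vein at the stated dose, alone or 5 min after 15 Gy whole-body cobalt-60 γ irradiation. Tumours excised 18 h after dosing, cells cultured 14 days for clonogens. Groups of 3 (drug alone) or 5 (radiation + drug).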

SiHa [2] = assay: Antitumor activity against human SiHa cells xenografted in immunocompromized gamma irradiated mouse assessed as log cell kill at 42 umol/kg, iv tumor excised post 18 hrs followed by culturing for 14 days under hypoxic condition; assay type: functional
Procedure, shortened: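 Male immunocompromised mice bearing subcutaneous tumours (10^7 cultured cells), randomized at 8–10 mm mean diameter. Compound in PBS with 4 equiv sodium bicarbonate given iv (tail vein), alone or 5 min after 15 Gy whole-body cobalt-60 γ-irradiation, which sterilizes oxygenated cells. Tumours excised 18 h after dosing and plated for clonogens for 14 days. n = 3 (vehicle or compound alone) or 5 (irradiated groups).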

SiHa [3] = assay: Antitumor activity against human SiHa cells xenografted in immunocompromized gamma irradiated mouse assessed as number of colony forming cells per gram of tumor tissue at 42 umol/kg, iv tumor excised post 18 hrs followed by culturing for 14 days; assay type: functional; procedure, shortened: as §1
SiHa [4] = assay: Cytotoxicity against human SiHa cells under oxic condition assessed as inhibition of cell proliferation after 4 hrs; assay type: functional, cell-based
Procedure, shortened: (§2)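 Log-phase monolayers were exposed to drug for 4 h, aerobic (20% O2) for line 5 and anoxic (<20 ppm O2) for line 4. Cell density was read by sulforhodamine B staining 5 days later. IC50 was interpolated as the concentration reducing density to 50% of same-plate controls; mean ± SEM of 3–9 experiments.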

HT-29 [5] = assay: Cytotoxicity against human HT-29 cells under hypoxic condition assessed as inhibition of cell proliferation after 4 hrs by SRB method; assay type: functional, cell-based; settings: HT-29, 4 h
Procedure, shortened: (§3)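 Log-phase monolayers were exposed 4 h under 20% O₂ or anoxia (<20 ppm O₂), then stained with sulforhodamine B 5 days later. IC50, interpolated as the concentration reducing cell density to 50% of same-plate controls, is given as mean of 3−9 experiments. HCR = IC50(oxic)/IC50(hypoxic), taken as the mean of intraexperiment ratios from 3−6 experiments.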

SiHa [6] = assay: Cytotoxicity against human SiHa cells under hypoxic condition assessed as inhibition of cell proliferation after 4 hrs; assay type: functional, cell-based; procedure, shortened: as §2
HT-29 [7] = assay: Ratio of IC50 for human HT-29 cells under oxic condition to IC50 for human HT-29 cells under hypoxic condition; assay type: functional; procedure, shortened: as §3
HT-29 [8] = assay: Cytotoxicity against human HT-29 cells under oxic condition assessed as inhibition of cell proliferation after 4 hrs by SRB method; assay type: functional, cell-based; settings: HT-29, 4 h; procedure, shortened: as §3
NCI-H460 = assay: Toxicity in human H460 cells xenografted immunocompromized mouse at 75 umol/kg, iv; settings: in vivo
SiHa [9] = assay: Cytotoxicity against human SiHa cells under oxic condition after 4 hrs by clonogenic assay; assay type: functional, cell-based
Procedure, shortened: (§4)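 Cells were exposed to drug in duplicate for 4 h at 37 °C, either aerobic (95% air, 5% CO₂) or in an anaerobic chamber (<0.001% O₂). Medium was αMEM + 10% FCS with added glucose (final 17 mmol/L) and 200 μmol/L 2′-deoxycytidine. Cells were then trypsinized and plated; colonies >50 cells were counted after 14 days (methylene blue). C10 = concentration giving 10% survival vs controls; HCR = C10(oxic)/C10(hypoxic).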

SiHa [10] = assay: Cytotoxicity against human SiHa cells under hypoxic condition assessed as after 4 hrs by clonogenic assay; assay type: functional, cell-based; procedure, shortened: as §4

SMILES | log10cfu (SiHa [1]) | LCK (SiHa [2]) | log10cfu (SiHa [3]) | pIC50 (SiHa [4]) | pIC50 (HT-29 [5]) | pIC50 (SiHa [6]) | Ratio IC50 (HT-29 [7]) | pIC50 (HT-29 [8]) | Activity (NCI-H460) | Activity (SiHa [9]) | Activity (SiHa [10])
O=C(c1cc2cc(OCCN3CCOCC3)ccc2[nH]1)N1CC(COS(=O)(=O)Cc2ccccc2)c2c1cc([N+](=O)[O-])c1cc(S(=O)(=O)NCCOP(=O)(O)O)ccc21 (stereo not given) | 7.08 | 0.34 | 4.76 | – | – | – | – | – | – | – | –
COc1ccc(/C=C/C(=O)N2CC(COS(C)(=O)=O)c3c2cc([N+](=O)[O-])c2cc(S(=O)(=O)NCCO)ccc32)cc1 (stereo not given) | – | – | – | 4.96 | 5.39 | 6.49 | 31 | 4.59 | – | – | –
COc1cc2cc(C(=O)N3CC(CCl)c4c3cc([N+](=O)[O-])c3cc(C(=O)NCCO)ccc43)[nH]c2c(OC)c1OC (stereo not given) | – | – | – | – | 5.49 | – | 1.7 | 5.24 | – | – | –
NC(=O)c1ccc2c3c(cc([N+](=O)[O-])c2c1)N(C(=O)c1cc2cc(OCCOP(=O)(O)O)ccc2[nH]1)CC3COS(=O)(=O)Cc1ccccc1 (stereo not given) | 6.91 | 0.37 | 5.09 | – | – | – | – | – | Non-toxic | – | –
CN(C)CCOc1ccc2[nH]c(C(=O)N3CC(COS(=O)(=O)Cc4ccccc4)c4c3cc([N+](=O)[O-])c3cc(C(N)=O)ccc43)cc2c1 (stereo not given) | – | – | – | 6.28 | 7.42 | 6.92 | 58 | 5.66 | – | – | –
COc1ccc(/C=C/C(=O)N2CC(COS(=O)(=O)Cc3ccccc3)c3c2cc([N+](=O)[O-])c2cc(C(N)=O)ccc32)cc1O (stereo not given) | – | – | – | 5.68 | 6.37 | 7.02 | 21 | 5.34 | – | Active | Active
CN(C)CCOc1ccc2[nH]c(C(=O)N3CC(CCl)c4c3cc([N+](=O)[O-])c3cc(C(=O)NCCOP(=O)(O)O)ccc43)cc2c1 (stereo not given) | 6.56 | 2.21 | 3.11 | – | – | – | – | – | – | – | –
COc1cc2cc(C(=O)N3CC(COS(=O)(=O)Cc4ccccc4)c4c3cc([N+](=O)[O-])c3cc(S(=O)(=O)NCCOP(=O)(O)O)ccc43)[nH]c2c(OC)c1OC (stereo not given) | 6.53 | 2.71 | 2.39 | – | – | – | – | – | – | – | –
COc1ccc(/C=C/C(=O)N2CC(COS(=O)(=O)Cc3ccccc3)c3c2cc([N+](=O)[O-])c2cc(S(=O)(=O)NCCO)ccc32)cc1 (stereo not given) | – | – | – | 5.14 | 6.02 | 6.43 | 50 | 4.33 | – | – | –
CN(C)CCOc1ccc2[nH]c(C(=O)N3CC(COS(C)(=O)=O)c4c3cc([N+](=O)[O-])c3cc(S(=O)(=O)NCCO)ccc43)cc2c1 (stereo not given) | – | – | – | 5.39 | 5.66 | 6.42 | 7.4 | 4.89 | – | – | –
CN(C)CCOc1ccc2[nH]c(C(=O)N3CC(COS(=O)(=O)Cc4ccccc4)c4c3cc([N+](=O)[O-])c3cc(S(N)(=O)=O)ccc43)cc2c1 (stereo not given) | – | – | – | 6.43 | 7.05 | 7.35 | 18 | 5.80 | – | – | –
N#Cc1ccc2c3c(cc([N+](=O)[O-])c2c1)N(C(=O)c1cc2cc(OCCO)ccc2[nH]1)CC3COS(=O)(=O)Cc1ccccc1 (stereo not given) | – | – | – | 6.15 | 6.31 | 7.46 | 5.2 | 5.60 | – | – | –
COc1cc2cc(C(=O)N3CC(COS(=O)(=O)Cc4ccccc4)c4c3cc([N+](=O)[O-])c3cc(C(=O)NCCOP(=O)(O)O)ccc43)[nH]c2c(OC)c1OC (stereo not given) | 6.71 | 1.78 | 3.62 | – | – | – | – | – | Non-toxic | – | –
COc1cc2cc(C(=O)N3CC(COS(=O)(=O)Cc4ccccc4)c4c3cc([N+](=O)[O-])c3cc(S(=O)(=O)NCCO)ccc43)[nH]c2c(OC)c1OC (stereo not given) | – | – | – | 6.03 | 6.44 | 6.96 | 23 | 5.08 | – | – | –
CN(C)CCOc1ccc2[nH]c(C(=O)N3CC(COS(=O)(=O)Cc4ccccc4)c4c3cc([N+](=O)[O-])c3cc(S(=O)(=O)NCCO)ccc43)cc2c1 (stereo not given) | – | – | – | 5.35 | 5.41 | 7.26 | 9.7 | 4.42 | – | – | –
O=C(c1cc2cc(OCCN3CCOCC3)ccc2[nH]1)N1CC(COS(=O)(=O)Cc2ccccc2)c2c1cc([N+](=O)[O-])c1cc(S(=O)(=O)NCCO)ccc21 (stereo not given) | – | – | – | 4.64 | < 4.70 | 7.41 | <2.5 | 4.30 | – | – | –
CN(C)CCOc1ccc2[nH]c(C(=O)N3CC(COS(C)(=O)=O)c4c3cc([N+](=O)[O-])c3cc(S(=O)(=O)NCCOP(=O)(O)O)ccc43)cc2c1 (stereo not given) | 7.18 | 0.33 | 4.65 | – | – | – | – | – | Non-toxic | – | –
COc1ccc(/C=C/C(=O)N2CC(COS(=O)(=O)Cc3ccccc3)c3c2cc([N+](=O)[O-])c2cc(S(=O)(=O)NCCOP(=O)(O)O)ccc32)cc1 (stereo not given) | 6.74 | 0.78 | 4.32 | – | – | – | – | – | – | – | –
CN(C)CCOc1ccc2[nH]c(C(=O)N3CC(COS(=O)(=O)Cc4ccccc4)c4c3cc([N+](=O)[O-])c3cc(C(=O)NCCOP(=O)(O)O)ccc43)cc2c1 (stereo not given) | 6.92 | 0.98 | 4.42 | – | – | – | – | – | Non-toxic | – | –
COc1ccc(/C=C/C(=O)N2CC(COS(C)(=O)=O)c3c2cc([N+](=O)[O-])c2cc(S(=O)(=O)NCCOP(=O)(O)O)ccc32)cc1 (stereo not given) | 7.09 | 0.71 | 4.75 | – | – | – | – | – | Non-toxic | – | –
COc1cc2cc(C(=O)N3CC(COS(=O)(=O)Cc4ccccc4)c4c3cc([N+](=O)[O-])c3cc(C#N)ccc43)[nH]c2c(OC)c1OC (stereo not given) | – | – | – | 6.19 | 7.37 | 7.59 | 94 | 5.59 | – | – | –
COc1cc2cc(C(=O)N3CC(COS(=O)(=O)Cc4ccccc4)c4c3cc([N+](=O)[O-])c3cc(C(=O)NCCO)ccc43)[nH]c2c(OC)c1OC (stereo not given) | – | – | – | 6.05 | 6.21 | 6.80 | 13 | 4.82 | – | – | –
COc1ccc(/C=C/C(=O)N2CC(COS(=O)(=O)Cc3ccccc3)c3c2cc([N+](=O)[O-])c2cc(C#N)ccc32)cc1O (stereo not given) | – | – | – | 6.24 | 6.21 | 7.72 | 5.4 | 5.47 | – | Active | Active
COc1cc2cc(C(=O)N3CC(COS(C)(=O)=O)c4c3cc([N+](=O)[O-])c3cc(S(=O)(=O)NCCO)ccc43)[nH]c2c(OC)c1OC (stereo not given) | – | – | – | 5.20 | 4.85 | 5.68 | 8.6 | 4.85 | – | – | –
CN(C)CCOc1ccc2[nH]c(C(=O)N3CC(COS(=O)(=O)Cc4ccccc4)c4c3cc([N+](=O)[O-])c3cc(C(=O)NCCO)ccc43)cc2c1 (stereo not given) | – | – | – | 5.64 | 6.24 | 6.68 | 12 | 5.37 | – | Active | Active
COc1cc2cc(C(=O)N3CC(CCl)c4c3cc([N+](=O)[O-])c3cc(S(=O)(=O)NCCOP(=O)(O)O)ccc43)[nH]c2c(OC)c1OC (stereo not given) | – | 0.54 | – | – | – | – | – | – | – | – | –
CN(C)CCOc1ccc2[nH]c(C(=O)N3CC(CCl)c4c3cc([N+](=O)[O-])c3cc(C(=O)NCCO)ccc43)cc2c1 (stereo not given) | – | – | – | 5.38 | 6.96 | 6.62 | 485 | 4.92 | – | – | –
CN(C)CCOc1ccc2[nH]c(C(=O)N3CC(COS(=O)(=O)Cc4ccccc4)c4c3cc([N+](=O)[O-])c3cc(S(=O)(=O)NCCOP(=O)(O)O)ccc43)cc2c1 (stereo not given) | 6.92 | 0.18 | 4.92 | – | – | – | – | – | – | – | –
